Source: PubChem (Johns Hopkins Ion Channel Center)
This is a sample that favours compounds with a hit; in the whole collection about 3.7% have one here.
KCNK9 block = human KCNK9 channel inhibition. Q9NPC2. HEK293 KCNK9, FluxOR thallium flux fluorescence; hits give low values. B-score at 10 µM. actives 1.2% (n = 310,000). AID 488922;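 active means ratio B-score over 3 SD below the library mean, with starting fluorescence within 5 SD of its mean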;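 further: negative B-score means less thallium flux so channel inhibition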
hERG rescue = compounds protecting human hERG from proarrhythmic drug block. CHO-hERG, FluxOR thallium flux, dofetilide IC70 present. activation (rescue from dofetilide block), less the hit threshold, % at 10 µM. actives 0.51% (n = 310,000). AID 1511;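 active means activation above the mean of controls blocked by dofetilide plus 5 SD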;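 further: thallium influx through hERG after potassium depolarization seen as dye fluorescence rise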
Kir21 inh = inhibitors of mouse Kir2.1 inward-rectifier potassium channel; P35561; HEK293-Kir2.1, FluxOR thallium flux fluorescence; hits give low values; B-score at 10 µM; actives 0.85% (n = 310,000); AID 1672;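 active means fluorescence ratio B-score at or below minus 3 SD of library scores, with starting-brightness B-score within 2 SD, cut at about -4.2 in these data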;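 further: channel flux triggered by added potassium and thallium sulfate stimulus; B-score of peak minus minimum fluorescence over baseline after thallium stimulus; more negative B-score means stronger Kir2.1 block with less thallium influx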
KCNQ1 inh = human KCNQ1 channel inhibition; AID 2642; P51787; CHO-K1 KCNQ1, FluxOR thallium flux fluorescence; hits give high values; B-score at 10 µM; actives 1.3% (n = 310,000);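 active means compounds whose thallium flux B-score, printed positive for inhibition, exceeds three library SD while starting fluorescence stays within three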;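 further: channel opened by potassium depolarization with thallium stimulus after 20 min compound exposure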
Target sequence (P51787 whole entry, looked up): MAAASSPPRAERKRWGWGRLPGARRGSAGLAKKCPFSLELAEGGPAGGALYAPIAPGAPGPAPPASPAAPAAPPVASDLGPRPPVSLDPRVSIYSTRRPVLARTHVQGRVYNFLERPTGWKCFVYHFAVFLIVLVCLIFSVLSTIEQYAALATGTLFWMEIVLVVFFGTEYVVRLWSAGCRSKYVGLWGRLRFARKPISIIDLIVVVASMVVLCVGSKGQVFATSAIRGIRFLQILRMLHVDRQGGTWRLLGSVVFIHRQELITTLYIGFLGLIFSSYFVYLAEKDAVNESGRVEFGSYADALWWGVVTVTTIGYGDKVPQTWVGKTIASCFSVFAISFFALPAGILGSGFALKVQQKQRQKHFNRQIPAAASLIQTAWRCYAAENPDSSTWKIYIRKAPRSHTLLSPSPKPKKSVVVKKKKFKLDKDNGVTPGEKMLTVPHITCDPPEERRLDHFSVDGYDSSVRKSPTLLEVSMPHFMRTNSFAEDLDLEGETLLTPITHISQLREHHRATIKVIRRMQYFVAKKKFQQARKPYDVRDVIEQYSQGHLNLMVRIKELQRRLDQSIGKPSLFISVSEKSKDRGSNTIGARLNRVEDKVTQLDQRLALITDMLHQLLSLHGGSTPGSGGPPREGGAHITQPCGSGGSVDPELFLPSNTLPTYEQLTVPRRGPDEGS
KCNQ1 pot = human KCNQ1 channel potentiation or activation. P51787. CHO-K1 KCNQ1, thallium flux FluxOR fluorescence; hits give high values. B-score at 10 µM. actives 0.35% (n = 310,000). AID 2648;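 active means fluorescence ratio B-score, a plate-corrected score, at least three library SD, with initial intensity B-score within 5 SD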
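System: Stable KCNQ1 CHO-K1 line | Incubation: 90 min dye loading and 20 min compound exposure, both at room temperature | Measure: Ratio B score | Medium: Assay buffer for compound exposure, DMSO matched across wells | Compound dosing: Single-concentration screen | Probe or stimulus: K+/Tl+ depolarizing stimulus | Measured by: Kinetic FluxOR fluorescence, 10 s baseline plus 110 s post-stimulus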
KCNK3 inh = human KCNK3 channel inhibition, primary screen. O14649. CHO-KCNK3 thallium flux, FluxOR fluorescence; hits give low values. B-score at 10 µM. actives 0.84% (n = 340,000). AID 602410;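 active means B-score under library mean minus 4 SD, starting fluorescence ratio at most library mean plus 5 SD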;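 further: more negative B-score means stronger inhibition of thallium flux through KCNK3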
Large screens that a line does not name were inactive.

N#Cc1c(Cl)nc(N/N=C/c2ccccc2)c(Cl)c1Cl	none
CCCc1cc2c(cc1NC(=O)c1ccc(C(C)(C)C)cc1)OCO2	KCNK9 block -7.75
CCOC(=O)C1=C(O)c2ccccc2C(=O)/C1=C\c1ccc(C)cc1	none (no result: KCNK9 block, hERG rescue, Kir21 inh, KCNQ1 inh, KCNQ1 pot)
CCOC(=O)C1=C(Cc2ccc(Cl)cc2)C(=O)c2ccccc2C1=O	KCNQ1 inh 10
COc1ccc(Cn2ccnc2SCC(=O)NC2CCCC2)cc1	none
Cc1ccc(-c2csc(N=C(N)N)n2)c(C)c1	Kir21 inh -8.3
O=C1C(Cl)=C(NS(=O)(=O)c2ccc([N+](=O)[O-])cc2)C(=O)c2ccccc21	KCNQ1 inh 6
CCCC[n+]1c(C)sc2cc(OC)ccc21	none
O=C(Nc1ccc(N2CCOCC2)cc1N1CCOCC1)c1ccccc1	none (no result: KCNK9 block, hERG rescue, Kir21 inh, KCNQ1 inh, KCNQ1 pot)
O=[N+]([O-])c1cc(C=Nc2cccc3c(O)cccc23)ccc1Cl	KCNQ1 inh 7 (no result: KCNK3 inh)
S=C(NCCc1ccccc1)N/N=C/c1c(Cl)cccc1Cl	hERG rescue 11.0
CCn1c(=O)c(C(C)=O)nc2ccccc21	none
CN1CC=C2C(C#N)=C(N)C(C#N)(C#N)C(c3cccc(Cl)c3Cl)C2C1 (configuration not stated)	KCNQ1 inh 6
COc1ccc(NC(=O)C2C3C=CC4(O3)C2C(=O)N(CCCN2CCCC(C)C2)C4C(=O)NC2CCCCC2)cc1 (configuration not stated)	none
Cc1c(Cc2ccccc2)sc(/N=C/c2c(O)ccc3ccccc23)c1C(N)=O	KCNQ1 inh 7
O=C(Nc1ccc(Cc2ccncc2)cc1)c1cccc([N+](=O)[O-])c1	hERG rescue 9.8
COc1ccccc1/C=C(/C(=O)OCC(=O)Nc1ccccc1C)c1ccccc1	KCNK9 block -7, KCNQ1 inh 8
CC1CCc2nc(NC(=O)c3cc(C(C)(C)C)nn3C)sc2C1 (configuration not stated)	none
CCN1CCN(c2ccc(S(=O)(=O)N3CCCCC3)cc2NC(=O)C(C)Oc2ccc(F)cc2)CC1 (configuration not stated)	Kir21 inh -5.2
Cc1cccc(Nc2nc(N)c([N+](=O)[O-])c(N3CC(C)CC(C)C3)n2)c1 (configuration not stated)	none
Cc1ccc(NC(=O)COC(=O)CCC2CCCC2)c(Br)c1	none (no result: KCNK9 block, hERG rescue, Kir21 inh, KCNQ1 inh, KCNQ1 pot)
Cc1cc(Br)cc(/C=N/NC(=O)c2ccc3c(c2)OCO3)c1O	KCNQ1 inh 8
NS(=O)(=O)c1ccc(Nc2ncccc2[N+](=O)[O-])cc1	hERG rescue 4.6
O=c1cc(-c2ccccc2)nc(SCCOc2ccccc2Cl)[nH]1	none
O=C(Nc1cccc(N2C(=O)C=CC2=O)c1)c1cccs1	Kir21 inh -5.94
COc1ccc(-n2cc(CNCCc3nc(C)cc(C)n3)c(-c3ccccc3Cl)n2)cc1	none
CCCc1noc2c1/C(=N\O)CC(CC(C)SCC)C2 (configuration not stated)	KCNK9 block -7
Cc1ccc(OCCC(=O)N(CCC(C)C)c2c(N)n(Cc3ccccc3)c(=O)[nH]c2=O)cc1	none
CN(CCC#N)C(=O)COC(=O)c1c2c(nc3ccccc13)/C(=C\c1ccco1)CC2	KCNK3 inh -8.9 (no result: KCNK9 block, hERG rescue, Kir21 inh, KCNQ1 inh, KCNQ1 pot)
CCN(CC)C(=O)Oc1nnc(SC(C)C)n1-c1ccc(Cl)c(Cl)c1	none
CCN(c1ccccc1)S(=O)(=O)c1cc2c(cc1C)NC(=O)CO2	none
Cc1ccc(/C=C/C(=O)NC(=S)Nc2ccc(S(=O)(=O)Nc3cc(C)on3)cc2)cc1	none
CC(C)(Oc1ccc(Br)cc1Cl)C(=O)Nc1ccon1	none
O=C(NCCN1CCOCC1)c1cccc(S(=O)(=O)N2CCCCCC2)c1	hERG rescue 7.2
CCOc1ccc(Nc2cc(Nc3ccccc3OCC)nc(C=C(C#N)C#N)n2)cc1	none
O=C(CN1C(=O)NC2(CCCC2)C1=O)N1CCN(S(=O)(=O)c2ccc(Cl)c(C(F)(F)F)c2)CC1	none
O=C(NCc1ccccn1)c1cc(-c2ccc(Cl)cc2)oc1C(F)(F)F	KCNK9 block -7.36
CCOC(=O)C1CCCN(C(=O)C2CCN(S(=O)(=O)c3ccc4ccccc4c3)CC2)C1 (configuration not stated)	KCNQ1 pot 10
CCOc1cc(CNCc2ccncc2)cc(Br)c1OCc1ccccc1F	Kir21 inh -7.95
COc1nccnc1NS(=O)(=O)c1ccc(NC(=S)NC(=O)c2ccccc2F)cc1	KCNQ1 pot 8
COCCn1c(-c2ccc(OC)cc2)cnc1SCC(=O)Nc1cc(C)on1	none
COc1ccc(-c2sc(Nc3ccccc3)n[n+]2-c2ccc(F)cc2)c(OC)c1OC	KCNQ1 inh 7
Cc1cc(C)cc(NC(=S)N(Cc2ccc(Br)cc2)Cc2ccc(C(=O)O)cc2)c1	KCNK9 block -7.36
COc1ccc(C2C(C(=O)c3ccccc3)N3c4ccccc4C=CC3C2[N+](=O)[O-])cc1 (configuration not stated)	none (no result: KCNK9 block, hERG rescue, Kir21 inh, KCNQ1 inh, KCNQ1 pot)
Cc1ccc(-c2ccc(/C=C(\C#N)C(N)=S)n2C)cc1	KCNQ1 inh 6
Cc1[nH]n(-c2ccccc2)c(=O)c1N=Nc1nccs1	hERG rescue 114, KCNQ1 pot 78
O=C1CSC(c2ccncc2)N1Cc1ccco1 (configuration not stated)	none
Cc1ccc(Nc2cc(C)nc3ccc(C)cc23)cc1	Kir21 inh -6.74
O=C(Oc1ccc2c(=O)c(Oc3ccc4ccccc4c3)coc2c1)c1cncc(Br)c1	hERG rescue 11
CC1(C)Cc2cccc(OCC(=O)OCC(=O)NCc3ccccc3)c2O1	Kir21 inh -4.3
CC(C)c1nc(C(=O)N2CCc3c([nH]c4ccccc34)C2c2ccccn2)cs1 (configuration not stated)	none
CC(C)CCNC(=O)CN(Cc1ccco1)C(=O)CCC(=O)Nc1nccs1	none
CCN1CC=C2C(C#N)=C(N)C(C#N)(C#N)C(CCc3ccccc3)C2C1 (configuration not stated)	none (no result: KCNK9 block, hERG rescue, Kir21 inh, KCNQ1 inh, KCNQ1 pot)
O=C(CSc1nc2ccccc2c(=O)n1-c1ccc(F)cc1F)Nc1ccc2c(c1)CCC2	KCNK9 block -7.58
C=CCN1C=CC(=CC=C(C#N)C#N)C=C1	KCNQ1 inh 7
CN(C)CCCN(C(=O)c1cc2cc([N+](=O)[O-])ccc2s1)c1nc2cc3c(cc2s1)OCCO3	KCNQ1 inh 6
COc1cc2c(cc1NC(=S)Nc1cccc3ccccc13)oc1ccccc12	none
COc1cccc(N(CC(=O)NC2CCCCC2)C(=O)CCC(=O)Nc2nc(C)cs2)c1	none
COc1cc(CCC(N)c2cccc(O)c2)cc(OC)c1OC (configuration not stated)	none (no result: KCNK9 block, hERG rescue, Kir21 inh, KCNQ1 inh, KCNQ1 pot)
CCNc1nc(NCC)n2c(SCC(=O)Nc3ccccc3)nnc2n1	hERG rescue 6.5
CCNC(=O)n1nccc1C(C)Oc1ccccc1 (configuration not stated)	none
